5HT1E ag – agonists of human 5-HT1E serotonin receptor. P28566. CHO 5-HT1E Ga15 NFAT-bla reporter, FRET; 0% DMSO wells, 100% control agonist wells. activation, % at 6 µM. 65,000 tested, 0.69% active. AID 574;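 active means activation above a set limit, the screen-wide mean activation plus 3 SD, cut at about 8.5% in these data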;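 further: 100% = positive control agonist at 1 µM giving full maximal response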
S1P3 agonist – S1P3 (human) receptor agonism | 60,000 tested, 0.1% active | activation, % at 4.5 µM | Q99500 | AID 373 | S1P3 NFAT-BLA reporter cells, FRET ratio; relative to 1 µM S1P, basal subtracted;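 active means activation above the screen-wide mean plus 3 SD, cut at about 4.5% in these data, passing the limit was not always enough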
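Measure – % activation relative to 1 µM S1P (100%), per plate · System – stable CHO line with human S1P3, Gα16, NFAT-BLA reporter · Timing – cells plated overnight, compound 4 h 37 °C, substrate 2 h RT · Technique – fluorescent BLA substrate, ex 405 nm, em 460/535 nm ratio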
5HT1a antag – 5-HT1a (human) receptor antagonism. P08908. CHO 5-HT1a Ga15 NFAT-bla reporter, antagonist mode. inhibition, % at 10 µM. 62,000 tested, 0.68% active. AID 612;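 active means inhibition above the mean of all tested compounds plus 3 SD, cut at about 43% in these data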;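 further: receptor stimulated by 5-CT agonist at 100 nM near EC80; beta-lactamase reporter measured by ratiometric fluorescence of a cleavable substrate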
Target sequence (P08908 whole entry, looked up): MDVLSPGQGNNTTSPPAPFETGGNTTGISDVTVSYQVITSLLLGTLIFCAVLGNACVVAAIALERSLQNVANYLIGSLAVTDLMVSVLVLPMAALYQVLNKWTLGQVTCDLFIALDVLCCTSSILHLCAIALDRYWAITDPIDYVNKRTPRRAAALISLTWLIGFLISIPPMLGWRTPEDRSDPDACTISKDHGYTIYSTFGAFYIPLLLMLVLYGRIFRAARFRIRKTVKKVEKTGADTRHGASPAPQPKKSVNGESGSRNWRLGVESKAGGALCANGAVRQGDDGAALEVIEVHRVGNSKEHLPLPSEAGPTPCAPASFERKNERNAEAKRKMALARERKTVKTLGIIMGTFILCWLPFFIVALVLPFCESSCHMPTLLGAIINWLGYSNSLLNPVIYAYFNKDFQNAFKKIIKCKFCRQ
5HT1a ag – 5-HT1a (human) receptor agonism. CHO 5-HT1a Ga15 NFAT-bla reporter, FRET ratio; 0% basal, 100% maximal reference agonist. activation, % at 10 µM. 65,000 tested, 0.56% active. AID 567;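 active means activation above the screen-wide mean activation plus 3 SD, cut at about 19% in these data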;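 further: 0% = DMSO wells and 100% = 5-CT at EC100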
5HT1E antag – blocks the human 5-HT1E serotonin receptor; P28566; CHO 5-HT1E Ga15 NFAT-bla reporter, FRET, antagonist; inhibition, % at 6 µM; 65,000 tested, 0.99% active; AID 571;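 active means inhibition above a set limit, the mean inhibition across every tested compound plus 3 SD, cut at about 29% in these data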;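 further: signal is the 460 over 535 nm emission ratio of beta-lactamase substrate; 0% = agonist plus DMSO wells and 100% = wells without agonist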
Numbers without * were called inactive. An excerpt weighted towards active compounds, which were near 2.6% of everything screened.

CCCCC(=O)Nc1cccc(-c2nc3ncccc3o2)c1 was read as 5HT1E ag 1, S1P3 agonist 0, 5HT1a antag -5, 5HT1a ag -6 and 5HT1E antag -11.
Screening CCc1ccccc1NC1c2ccccc2C(=O)N1Cc1ccco1 (stereo not given) returned 5HT1E ag 2, S1P3 agonist -1, 5HT1a antag 11, 5HT1a ag 1 and 5HT1E antag 10.
COc1ccc(CCC(=O)Nc2nc3c(s2)CN(C)CC3)cc1OC was read as 5HT1E ag 0, S1P3 agonist 0, 5HT1a antag -1, 5HT1a ag 0 and 5HT1E antag 9.
Screening COc1cccc(C2CC(=O)Nc3cc4c(cc32)OCCO4)c1OC(C)C (stereo not given) returned 5HT1E ag 1, S1P3 agonist -1, 5HT1a antag 12, 5HT1a ag -1 and 5HT1E antag 6.
For CCN1CCCC1CNC(=O)CSc1cc(=O)n(CC)c2ccccc12 (stereo not given) the results were 5HT1E ag 0, S1P3 agonist 0, 5HT1a antag 1, 5HT1a ag -2 and 5HT1E antag 2.
Screening CC(C)CC(c1nnnn1CC1CCCO1)N1CCN(c2nc3ccccc3s2)CC1 (stereo not given) returned 5HT1E ag 0, S1P3 agonist 0, 5HT1a antag 3, 5HT1a ag -5 and 5HT1E antag -10.
Cn1c(C(=O)N2CCN(c3ccccn3)CC2)cc2c(=O)n(C)c3ccccc3c21 was read as 5HT1E ag 21*, S1P3 agonist -1, 5HT1a antag 1, 5HT1a ag 0 and 5HT1E antag 5.
COCCOC(=O)c1[nH]c2c(c1C)C(=O)CC(c1ccco1)C2 (stereo not given) was read as 5HT1E ag -1, S1P3 agonist -1, 5HT1a antag 16, 5HT1a ag -1 and 5HT1E antag 35*.
`CCOC(=O)c1nnn(-c2nonc2N)c1CSc1ccccn1` gave 5HT1E ag 0, S1P3 agonist -2, 5HT1a antag 24, 5HT1a ag -4 and 5HT1E antag 15.
`N=c1n(CCN2CCCCC2)c2ccccc2n1CC(O)COc1ccccc1` (stereo not given) gave 5HT1E ag 0, S1P3 agonist 0, 5HT1a antag 49*, 5HT1a ag -1 and 5HT1E antag -9.
Cc1oc(-c2ccc(Cl)cc2)nc1CN1CCC(C(=O)N2CCc3ccccc3C2)CC1 was read as 5HT1E ag 1, S1P3 agonist -2, 5HT1a antag -15, 5HT1a ag 32* and 5HT1E antag -2.
Screening CC1(C)CC(=O)C(C=Nc2cccnc2)=C(O)C1 returned 5HT1E ag 0, S1P3 agonist -2, 5HT1a antag 34, 5HT1a ag 0 and 5HT1E antag 33*.
`CCOC(=O)Nc1ccc2c(c1)Sc1ccccc1N2C(=O)CCN1CCOCC1` gave 5HT1E ag 0, S1P3 agonist 1, 5HT1a antag 12, 5HT1a ag 1 and 5HT1E antag 23.
`CSCCOC(=O)c1[nH]c2c(c1C)C(=O)CC(c1ccco1)C2` (stereo not given) gave 5HT1E ag 1, S1P3 agonist 0, 5HT1a antag 27, 5HT1a ag 0 and 5HT1E antag 57*.
`CCN1CCN(c2nc(-c3cccnc3)nc3ccccc23)CC1` gave 5HT1E ag 13*, S1P3 agonist 0, 5HT1a antag -3, 5HT1a ag 4 and 5HT1E antag 7.
c1cc(-c2nnc3sc(C4CCCCC4)nn23)ccn1 was read as 5HT1E ag 17*, S1P3 agonist 0, 5HT1a ag 2 and 5HT1E antag 2.
Screening N#Cc1nc(COc2ccc(Cl)cc2)oc1NCc1ccc2c(c1)OCO2 returned 5HT1E ag -1, 5HT1a antag 52*, 5HT1a ag -1 and 5HT1E antag 3.
`COc1ccc(-c2nnc3ccc(SCC(=O)N4CCN(c5ccccc5)CC4)nn23)cc1` gave 5HT1E ag -1, S1P3 agonist -1, 5HT1a antag 0, 5HT1a ag 0 and 5HT1E antag -4.
CCOC(=O)CCc1nn(C)c(=O)c2ccccc12 was read as 5HT1E ag 0, 5HT1a antag -4, 5HT1a ag 1 and 5HT1E antag 40*.
Screening O=c1c2ccccc2nc2n1CC/C2=C/N1CCN(c2cccc(C(F)(F)F)c2)CC1 returned 5HT1E ag 39*, S1P3 agonist 0, 5HT1a antag 9, 5HT1a ag 2 and 5HT1E antag -8.
Screening COc1ccccc1C1CC(=O)Nc2cc3c(cc21)OCCO3 (stereo not given) returned 5HT1E ag -1, S1P3 agonist -1, 5HT1a antag 27, 5HT1a ag 0 and 5HT1E antag 47*.
`N=c1n(Cc2ccccc2)c2ccccc2n1CC(O)COc1ccccc1` (stereo not given) gave 5HT1E ag 0, S1P3 agonist -1, 5HT1a antag 22, 5HT1a ag 20* and 5HT1E antag 5.
`Cc1ccn2cc(CNC(=O)c3ccc(Br)o3)nc2c1` gave 5HT1E ag 0, S1P3 agonist 1, 5HT1a antag 1, 5HT1a ag -2 and 5HT1E antag -3.
CCCc1cc(C(=O)N(C2CCCCC2)C2CCCCC2)no1 was read as 5HT1E ag 0, S1P3 agonist 58*, 5HT1a antag 3, 5HT1a ag -2 and 5HT1E antag 3.
Cn1c2ccccc2c2cnn(CC(=O)N3CCN(c4ncccn4)CC3)c(=O)c21 was read as 5HT1E ag -1, S1P3 agonist -1, 5HT1a antag 13, 5HT1a ag -2 and 5HT1E antag 12.
For CC1(C)CC(=O)C(C=NCc2ccc3c(c2)OCO3)=C(O)C1 the results were 5HT1E ag 0, S1P3 agonist -1, 5HT1a antag -5, 5HT1a ag -3 and 5HT1E antag 5.
`CC(C)(C)c1cccc(/C=N/O)c1O` gave 5HT1E ag 0, S1P3 agonist -2, 5HT1a ag 2 and 5HT1E antag 30*.
Nc1ccc(Cl)cc1/C(=N/O)c1ccccc1 was read as 5HT1E ag 0, S1P3 agonist -2, 5HT1a ag -1 and 5HT1E antag -5.
`CSc1ccc(C2C(C#N)=C(N)N(c3ccccc3)C3=C2C(=O)CCC3)cc1` (stereo not given) gave 5HT1E ag 0, 5HT1a antag 43*, 5HT1a ag 0 and 5HT1E antag 11.
`CCCCOc1ccc(-c2nnc(N)s2)cc1` gave 5HT1E ag 0, S1P3 agonist 0, 5HT1a ag 1 and 5HT1E antag -3.

Screens as filed in PubChem.
